As usually defined, the AC50 is the concentration at which the activity in the assay is half-maximal.

Several values for one entry are separate records, joined by “and”; a condition that tells them apart may be missing. Equal entries are not always repeated. Results filed as inconclusive are left out. Activity calls are given as the source filed them.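 The calls were made as follows: active = compounds lowering the viability signal in every test, with half-maximal concentration at most ten times the top dose; inconclusive = mixed test calls, a flat partial drop, or a poor fit; inactive = all tests inactive.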

From PubChem BioAssay AID504666 (Broad Institute, 2011) come the findings set out here.

Test [1] deals with HMLE_sh_eGFP viability, CellTiter-Glo luminescence, 72 h. Kind of test: cytotoxicity toward control HMLE_sh_eGFP cells, dose response, counter-screen for breast cancer stem cell project, cell-based, CellTiter-Glo luminescence, 72 h, dry powder, set 6 (AID 504666). The essentials:
(§1)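 dosing = 100 nL pinned compound | system = HMLE_sh_eGFP cells | detection = CellTiter-Glo luminescence | times = ~70-74 h compound exposure, 37 °C | medium = serum-free culture medium for cell plating and exposure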
(The purpose of a counterscreen is to sort out artefacts and off-target activity.)

Experiment in test [2]: as above
The settings on record: HMLE_sh_eGFP viability, CellTiter-Glo luminescence, 72 h. The essentials: as §1
Background: Cellular ATP, detected with luciferase, serves as a proxy for viable cell number.

In the case of `CC(C)c1ccc(/C=C/C(=O)NC2=NCCS2)cc1`, the half-maximal activity concentration (AC50) in test [1] was 21.7 µM.

In the case of `Cc1csc(NC(=O)c2ccc(COc3cccc(Oc4ccccc4)c3)o2)n1`, the AC50 in test [1] is 0.738 µM. For the compound `N#Cc1csc(NC(=O)c2ccc(COc3ccccc3)o2)n1`, the AC50 in test [1] was 23.1 µM. Turning to `CCN(CC)C(=O)c1ccc(COc2ccccc2)o1`, the activity change, negative = toxicity in test [2] (at 19.5 µM (top of the series)) is -2.12% (inactive). For `Cc1csc(NC(=O)c2coc(COc3ccccc3)c2)n1`, the AC50 in test [1] is 2.78 µM. For the compound `CC(C)c1ccc(/C=C/C(=O)N(C)C2=NCCS2)cc1`, in test [2] (at 19.5 µM (top of the series)), the activity change, negative = toxicity was -2.24% (inactive). Consider `CCOc1cccc(OCc2ccc(C(=O)Nc3nc(C)cs3)o2)c1`, for which the AC50 in test [1] is 4.16 µM.

With `COc1ccc(Cl)c(OCc2ccc(C(=O)Nc3nc(C)cs3)o2)c1`, the AC50 in test [1] is 0.166 µM.

Turning to `COc1ccc2nc(NC(=O)c3ccc(COc4ccccc4)o3)sc2c1`, in test [1], the AC50 is 2.54 µM.

As for `Cc1csc(NC(=O)c2ccc(CS(=O)(=O)c3ccccc3)o2)n1`, in test [2] (at 19.5 µM (top of the series)), the activity change, negative = toxicity is 1.03% (inactive).

Take `Cc1csc(NC(=O)c2ccc(COc3ccccc3)o2)n1`: the half-maximal activity concentration (AC50) in test [1] is 21.1 µM. For the compound `C/C(=C\C(=O)NC1=NCCS1)c1ccc(CC(C)C)cc1`, the AC50 in test [1] is 27.4 µM.

With `Cc1coc(NC(=O)/C=C/c2ccc(C(C)C)cc2)n1`, the activity change, negative = toxicity in test [2] (at 19.5 µM (top of the series)) was -9.8% (inactive).

On to `Cc1ccc(OCc2ccc(C(=O)Nc3nc(C)cs3)o2)cc1`, for which the AC50 in test [1] is 6.79 µM. Take `Cc1csc(NC(=O)c2ccc(CNc3ccccc3)o2)n1`: the AC50 in test [1] was 2.62 µM. Take `Cc1csc(NC(=O)c2ccc(CCc3ccccc3)o2)n1`: in test [1], the AC50 is 5.68 µM. As for `Cc1csc(NC(=O)c2ccc(COc3cccc(F)c3)o2)n1`, the AC50 in test [1] is 18.6 µM. Regarding `Cc1csc(NC(=O)c2cocc2COc2ccccc2)n1`, the activity change, negative = toxicity in test [2] (at 30 µM (top of the series)) is 8.46% (inactive).

As to `Cc1csc(NC(=O)c2ccoc2COc2ccccc2)n1`, the AC50 in test [1] is 20.5 µM.

With `O=C(Nc1nc2c(Cl)cccc2s1)c1ccc(COc2ccccc2)o1`, the AC50 in test [1] was 31.3 µM.

On to `Cc1csc(NC(=O)c2ccc(COc3cccc(OC(F)(F)F)c3)o2)n1`, for which, in test [1], the concentration at half-maximal activity (AC50) is 0.667 µM. Turning to `Cc1csc(NC(=O)c2ccc(COc3cccc(S(C)(=O)=O)c3)o2)n1`, the activity change, negative = toxicity in test [2] (at 19.5 µM (top of the series)) was -5.74% (inactive).

Regarding `COc1ccc(OC)c2sc(NC(=O)c3ccc(COc4ccccc4)o3)nc12`, the activity change, negative = toxicity in test [2] (at 30 µM (top of the series)) was -8.62% (inactive). In the case of `Cc1csc(NC(=O)c2ccc(COc3cccc(Cl)c3)o2)n1`, the half-maximal activity concentration (AC50) in test [1] was 9.15 µM. Same read-out and setting: the result for `Cc1csc(NC(=O)c2ccc(COc3cc(Cl)ccc3Cl)o2)n1` reads 0.063 µM; that for `CCc1ccc(/C=C/C(=O)NC2=NCCS2)cc1`, 28.3 µM; that for `CC(C)c1ccc(/C=C/C(=O)Nc2nc(C(F)(F)F)cs2)cc1`, 8.98 µM. In the case of `Cc1csc(NC(=O)c2ccc(COC(C)(C)C)o2)n1`, the activity change, negative = toxicity in test [2] (at 19.5 µM (top of the series)) was -6.71% (inactive). For the compound `Cc1cc(Br)ccc1OCC(=O)N/N=C/c1ccc[nH]1`, in test [1], the AC50 was 17.7 µM. For `Cc1cc(C)c(OCC(=O)N/N=C/c2ccc[nH]2)c(C)c1`, in test [2] (at 19.5 µM (top of the series)), the activity change, negative = toxicity is -14% (inactive). Turning to `O=C(Nc1nc(C(F)(F)F)cs1)c1ccc(COc2ccccc2)o1`, in test [1], the AC50 is 19.3 µM. Regarding `O=C(Nc1nncs1)c1ccc(COc2ccccc2)o1`, the activity change, negative = toxicity in test [2] (at 19.5 µM (top of the series)) is 8.89% (inactive). Take `Cc1csc(NCc2ccc(COc3ccccc3)o2)n1`: the AC50 in test [1] is 20.7 µM. Take `COc1cccc(OCc2ccc(C(=O)Nc3nc(C)cs3)o2)c1`: the AC50 in test [1] was 1.65 µM.

Turning to `CC(C)NC(=O)c1ccc(COc2ccccc2)o1`, the activity change, negative = toxicity in test [2] (at 19.5 µM (top of the series)) was 0.674% (inactive). As for `Cc1ccc2cc(C(=O)NC3=NCCS3)n(C)c2c1`, the activity change, negative = toxicity in test [2] (at 30 µM (top of the series)) is -2.52% (inactive). On to `Cc1cccc(OCc2ccc(C(=O)Nc3nc(C)cs3)o2)c1`, for which, in test [1], the AC50 was 0.254 µM and 1.98 µM. For `CC(C)c1ccc(C2CC2C(=O)NC2=NCCS2)cc1` (stereo not drawn), in test [1], the AC50 was 23.9 µM. Take `Cc1coc(NC(=O)c2ccc(COc3ccccc3)o2)n1`: in test [2] (at 19.5 µM (top of the series)), the activity change, negative = toxicity is -6.36% (inactive). Still for that read-out and setting: the result for `Cc1csc(NC(=O)c2ccc(COC(C)C)o2)n1` reads 7.01% (inactive). `C/C(=C\C(=O)NC1=NCCS1)c1ccc(C)cc1`: in test [2] (at 19.5 µM (top of the series)), the activity change, negative = toxicity was -6.97% (inactive). Take `COc1ccc(/C=C/C(=O)NC2=NCCS2)c(OC)c1`: the activity change, negative = toxicity in test [2] (at 19.5 µM (top of the series)) was -4.82% (inactive). For `CC(C)Cc1ccc(/C=C/C(=O)NC2=NCCS2)cc1`, in test [1], the half-maximal activity concentration (AC50) was 1.07 µM. As to `Cc1csc(NC(=O)c2ccc(COCc3ccccc3)o2)n1`, the half-maximal activity concentration (AC50) in test [1] is 10.5 µM. As to `CC(C)c1ccc(/C=C/C(=O)Nc2cncs2)cc1`, the AC50 in test [1] is 9.59 µM.

Take `Cc1csc(NC(=O)c2ccc(COC3CCCCC3)o2)n1`: in test [1], the AC50 is 18.5 µM. As to `COc1ccc(OCc2ccc(C(=O)Nc3nc(C)cs3)o2)c(F)c1`, in test [1], the AC50 was 14.2 µM. Turning to `Cc1csc(NC(=O)c2ccc(COc3ccccc3F)o2)n1`, the AC50 in test [1] is 0.089 µM.
